Compound activity as filed in PubChem.
This is a sample that favours compounds with a hit; in the whole collection about 7.6% have one here.
M1 agonist: M1 muscarinic receptor agonists, primary screen, CHO-M1 cells, Fluo-4 calcium, agonist mode. Muscarinic acetylcholine receptor M1. 64,000 compounds, 3% hits. Fluo-4 calcium fluorescence; active compounds read high. B-score at 10 µM;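 active = fluorescence rise, raw or as B-score row- and column-corrected plate score, outside the 99.7% band of its plate's samples, either direction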
Jurkat viability: cytotoxicity toward Jurkat T cells, primary screen, cytotoxicity control, cell-based, Jurkat E6.1, 60K MLSMR library. Jurkat E6.1 viability, ATP luminescence, 48 h. inhibition, % at 4 µM. 56,000 compounds, 1.2% hits;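 active = inhibition above the mean inhibition of all tested compounds plus 3 SD, cut at about 28% in these data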
DAT uptake mod: changed hDAT dopamine uptake under cocaine IC80, either direction, primary screen, cocaine antagonist project, cell-based, LLC-PK1 hDAT, [14C]-dopamine uptake, MLSMR | Sodium-dependent dopamine transporter (Homo sapiens), Q01959 | LLC-PK1 hDAT cells, [14C]-dopamine uptake with cocaine IC80; actives deviate in either direction | B-score at 10 µM | 110,000 compounds, 1.3% hits | AID 449768, 2010;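 active = Z score or B-score, a plate-position-corrected score, falls beyond the plate's 99.7% confidence bounds, in either direction; inactive = both scores lie inside the 99.7% bounds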
HEK293 NFkB inh: inhibitors of PMA/ionomycin-induced NF-kB reporter, primary screen, antigen receptor NF-kB inhibitor project, cell-based, HEK-293 luciferase reporter, luminescence; HEK-293 NF-kB luciferase reporter; inhibition, % at 3 µM; 62,000 compounds, 0.21% hits; AID 465, 2006;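 active = inhibition above the mean of all tested compounds plus 3 SD, cut at about 40% in these data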
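Signal: luciferase luminescence; Material: HEK-293 cells with stable firefly luciferase reporter driven by four HIV NF-kB elements; Probe or stimulus: PMA with ionomycin; Replication: tested once; Times: 1 h compound pretreatment, then 16 h stimulation at 37 °C, 5% CO2; Benchmarks: DMSO and 10 µM reference inhibitor; Evaluation: per-plate % inhibition versus controls.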
M1 antag: antagonists of rat M1 muscarinic receptor | B-score at 10 µM | CHO-M1 cells, Fluo-4 calcium, ACh EC80 antagonist mode; active compounds read low | Muscarinic acetylcholine receptor M1 (Rattus norvegicus), P08482 | 64,000 compounds, 3.4% hits;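 active = calcium fluorescence response, raw or row-and-column corrected B-score, differing from the plate sample mean either way at a set confidence level, mostly lower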
D1 mod: D1 CRE-luciferase signal change, two-sided – cell-based, HEK293 D1, dopamine EC30, D1 allosteric modulator project, primary screen; AID 641, 2007; D(1A) dopamine receptor (Homo sapiens), P21728; B-score at 10 µM; dopamine EC30 potentiation; actives deviate in either direction; 58,000 compounds, 5.9% hits;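 active = luminescence count or its row- and column-corrected plate score outside the 99.7% band of the plate's sample wells, on either side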
Target sequence (P21728 whole entry, looked up): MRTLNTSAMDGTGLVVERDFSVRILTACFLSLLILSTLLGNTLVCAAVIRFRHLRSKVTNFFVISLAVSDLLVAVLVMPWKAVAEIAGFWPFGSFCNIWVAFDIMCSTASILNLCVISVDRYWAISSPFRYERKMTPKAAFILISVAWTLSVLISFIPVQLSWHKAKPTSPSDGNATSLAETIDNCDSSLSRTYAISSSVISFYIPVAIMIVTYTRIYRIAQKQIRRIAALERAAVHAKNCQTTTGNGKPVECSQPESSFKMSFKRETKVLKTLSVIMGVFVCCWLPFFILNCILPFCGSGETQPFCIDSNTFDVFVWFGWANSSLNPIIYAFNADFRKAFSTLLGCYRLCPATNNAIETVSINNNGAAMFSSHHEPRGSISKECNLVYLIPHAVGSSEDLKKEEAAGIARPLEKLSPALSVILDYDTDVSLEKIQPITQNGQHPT
M1 antag conf: rat M1 muscarinic receptor antagonists, confirmation, CHO cells, Fluo-4 calcium, duplicate; shares compounds with M1 antag; ACh EC80 antagonism; active compounds read low; calcium response (max-min fluorescence) at 10 µM; 1,700 compounds, 43% hits; AID 677, 2007;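 active = calcium response below the same-plate mean of wells given acetylcholine alone at its 80%-effect dose, minus 3 SD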
mGluR4 antag: human mGluR4 response to M1 antagonist hits, M1 allosteric modulator project, cell-based, antagonist mode, secondary assay 1; shares compounds with M1 antag; CHO-mGluR4 calcium flux, Fluo-4 fluorescence, glutamate EC80; active compounds read low; fluorescence response (max-min) at 10 µM; 1,700 compounds, 0.9% hits; AID 678, 2007;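 active = fluorescence response below the plate's average for near-maximal glutamate wells, less 3 SD of those wells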;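 note: raw unnormalized fluorescence span taken in the window right after glutamate addition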
Hits are given with their value; i = inactive; nt = not tested or not shown.

SMILES	M1 agonist	Jurkat viability	DAT uptake mod	HEK293 NFkB inh	M1 antag	D1 mod	M1 antag conf	mGluR4 antag
CCCCNCCCOc1cccc(Cl)c1	-2.8	i	i	i	-4.6	nt	i	i
COC(=O)c1ccccc1NC(=O)N1CCN(C/C=C/c2ccccc2)CC1	i	i	i	i	-4.1	i	i	i
CN1C(=O)NC(c2ccc(O)cc2)C(C(=O)c2cccs2)C1(O)C(F)(F)F (stereo not drawn)	i	i	i	i	-3.35	i	i	i
CCn1c(=O)cc(SCC(=O)N2CCOCC2)c2ccccc21	i	nt	i	i	i	i	nt	nt
O=C(Nc1ccc(Br)c(Cl)c1)C1CC1	i	i	i	i	-6.2	i	i	i
NC(=O)C1(N2CCCCC2)CCN(C(=O)CSc2nc(C(F)(F)F)cc(=O)[nH]2)CC1	i	i	i	i	-3.5	i	i	i
COc1ccccc1N1CCN(c2cc(=O)n(-c3ccccc3Cl)c(=O)[nH]2)CC1	i	i	i	i	i	i	nt	nt
O=C(NCCN1CCOCC1)c1ccc2c(c1)N(Cc1ccc(F)cc1)C(=O)CS2	i	i	i	i	-9.1	i	398	i
Cc1ncc([N+](=O)[O-])n1CC(=O)NCc1ccccc1	nt	nt	i	nt	nt	nt	nt	nt
O=C(c1ccc(Cn2cc(Br)cn2)o1)n1cccn1	i	i	i	i	i	i	nt	nt
CCCc1cc(=O)oc2cc(C)cc(OC(=O)c3ccco3)c12	i	i	i	i	-2.92	i	i	i
CCc1nc(NCC2CCCN2CC)c2nnn(Cc3ccccc3F)c2n1 (stereo not drawn)	i	i	i	i	i	i	nt	nt
Cc1sc(C(=O)NCc2cccnc2)c2nc(C)n(CC(=O)NCc3cccnc3)c(=O)c12	i	i	i	i	i	i	nt	nt
Cc1cc(=O)[nH]c(SCC(=O)N2CCCCCC2)n1	i	i	i	i	i	i	nt	nt
CCCCNc1cc(C)nc(N2CCOCC2)n1	nt	nt	i	nt	nt	nt	nt	nt
O=C1CSC(c2ccccc2F)N1CCN1CCCCC1 (stereo not drawn)	i	i	i	i	-2.8	i	481	i
CCN(CC)C(=O)C1CCCN(C/C=C/c2ccccc2)C1 (stereo not drawn)	i	i	i	i	-2.7	i	i	i
Cc1ccc2oc(=O)c3cnn(CC(=O)Nc4ccccc4N4CCN(C)CC4)c3c2c1	i	i	i	i	-16	i	252	i
CN(C(=O)CSc1nc2ccccc2n1CCc1ccccc1)C1CCS(=O)(=O)C1 (stereo not drawn)	i	i	i	i	-10.2	i	i	i
Cc1ccc(S(=O)(=O)N2CCN(C(=O)CSc3nnc(-c4ccco4)o3)CC2)cc1	i	i	i	i	-2.99	i	i	i
CCCc1cc(=O)oc2cc(C)cc(O)c12	nt	nt	i	nt	nt	nt	nt	nt
Nc1ncc(Br)cc1S(=O)(=O)NCCC(=O)N1CCN(c2ncccn2)CC1	i	i	i	i	-2.9	i	i	i
Cc1ccc(/C=C2\SC(=S)N(c3c(C)n(C)n(-c4ccccc4)c3=O)C2=O)cc1	nt	nt	i	nt	nt	nt	nt	nt
CCOC(=O)c1cnc2c(Cl)c(Cl)ccc2c1N1CCN(C)CC1	i	i	i	i	-3.1	i	i	i
O=C(NCCN1CCCCC1)Nc1ccc(F)c(Cl)c1	i	i	i	i	-2.8	i	i	i
SMILES	M1 agonist	Jurkat viability	DAT uptake mod	HEK293 NFkB inh	M1 antag	D1 mod	M1 antag conf	mGluR4 antag
CCCCNS(=O)(=O)c1ccc2nc(SCC(=O)c3ccccc3OC)[nH]c2c1	nt	nt	i	nt	nt	nt	nt	nt
Cc1ccc(CNc2ncc(-c3ccc4c(c3)OCO4)n2C)cc1	i	i	i	i	-2.89	i	447	i
COC(=O)c1[nH]c2cc(OC)ccc2c1NC(=O)c1nonc1C	nt	nt	i	nt	nt	nt	nt	nt
CCn1c2ccccc2c2nnc(SCc3ccccc3)nc21	i	i	i	i	i	i	nt	nt
Clc1ccc(OCCn2ccnc2)c(Cl)c1	i	i	i	i	-3	i	408	i
O=C1CC(N2CCN(C/C=C/c3ccccc3)CC2)C(=O)N1CCc1ccccc1 (stereo not drawn)	i	i	i	i	-4	i	422	i
COc1ccc(C2C(C(=O)c3sc(C)nc3C)=C(O)C(=O)N2CCN(C)C)cc1 (stereo not drawn)	i	i	i	i	-11	i	i	i
CCOc1ccc(N(CCC#N)S(=O)(=O)c2ccc(OC)cc2)cc1	i	i	i	i	i	nt	nt	nt
CCOC(=O)c1cnc2ccc(OCC)cc2c1N1CCN(c2ccccc2)CC1	nt	nt	i	nt	nt	nt	nt	nt
CCN(CC)CCOc1cccc(C(C)C)c1	i	i	i	i	-4.5	i	294	i
COCCN1C=C2C(=O)C(C)(OC(=O)C3CCCC3)C(=O)C(c3ccccc3)=C2C=C1CCCC(=O)OC (stereo not drawn)	nt	nt	i	nt	nt	nt	nt	nt
COc1ccccc1OCC(O)Cn1c(=N)n(CCN2CCCCC2)c2ccccc21 (stereo not drawn)	i	nt	i	i	-1.56	-2.54	i	i
CCCn1c(SCC(=O)Nc2nnc(C)s2)nnc1-c1ccoc1C	i	i	i	i	i	i	nt	nt
CCOc1ccc(C(=O)CCN2CCCCCC2)cc1	i	i	i	i	-2.5	i	i	i
N=c1n(CCN2CCCCC2)c2ccccc2n1CC(O)c1cccc(Br)c1 (stereo not drawn)	i	i	i	i	-4.08	i	i	i
Cc1ccc(NC(=O)C(C)N2CCOCC2)c(C(=O)c2ccccc2)c1 (stereo not drawn)	i	i	i	i	i	i	nt	nt
OCCN1CCN(C(=S)NCCc2ccccc2)CC1	nt	nt	i	nt	nt	nt	nt	nt
COc1cccc(-c2nc(-c3ccccn3)no2)c1	nt	nt	i	nt	nt	nt	nt	nt
COc1ccc(N=C2C(=O)Nc3ccccc32)cc1	i	i	i	i	-4.4	i	i	i
C=CCc1ccccc1OCC(O)CN(C(C)C)C(C)C (stereo not drawn)	i	i	i	i	-2	i	382	i
